Data from ChEMBL document CHEMBL4382220, “Enhancement of the tail hydrophobic interactions within the carbonic anhydrase IX active site via structural extension: Design and synthesis of novel N-substituted isatins-SLC-0111 hybrids as carbonic anhydrase inhibitors and antitumor agents” (Eur J Med Chem, 2019).

How the values were obtained:
Carbonic anhydrase 1 = Carbonic anhydrase 1 (Homo sapiens, UniProt P00915); experiment: Inhibition of recombinant human carbonic anhydrase 1 by stopped flow CO2 hydration assay
Carbonic anhydrase 9 = Carbonic anhydrase 9 (Homo sapiens, UniProt Q16790)
MDA-MB-231 [1] = experiment: Induction of apoptosis in human MDA-MB-231 cells assessed as necrotic cells after 24 hrs by Annexin V-FITC/propidium iodide staining based flow cytometry (reference value: 0.51%); assay type: functional
[2] = molecular target: Vascular endothelial growth factor receptor 2 (Homo sapiens, UniProt P35968)
MDA-MB-231 [3] = experiment: Antiproliferative activity against human MDA-MB-231 cells after 48 hrs under hypoxic condition by MTT assay; assay type: functional, cell-based; conditions: MDA-MB-231, 48 h
Summary of the method: (§1)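 MCF-7 and MDA-MB-231 cells (ATCC) grown in DMEM with 10% heat-inactivated FBS, 1% L-glutamine (2.5 mM), 10 mM HEPES, 50 μg/mL gentamycin and 100 μM CoCl2 as hypoxia inducer, 37 C, 5% CO2. MTT read-out after 48 h exposure. IC50 is the concentration giving 50% growth inhibition relative to untreated controls, mean ± S.D. of three separate experiments.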

MCF7 = experiment: Antiproliferative activity against human MCF7 cells after 48 hrs under hypoxic condition by MTT assay; assay type: functional, cell-based; conditions: MCF7, 48 h; summary of the method: as §1
MDA-MB-231 [4] = experiment: Induction of apoptosis in human MDA-MB-231 cells assessed as late apoptotic cells after 24 hrs by Annexin V-FITC/propidium iodide staining based flow cytometry (reference value: 0.26%); assay type: functional
MDA-MB-231 [5] = experiment: Induction of apoptosis in human MDA-MB-231 cells assessed as early apoptotic cells after 24 hrs by Annexin V-FITC/propidium iodide staining based flow cytometry (reference value: 0.77%); assay type: functional

Carbonic anhydrase 1, sequence (P00915 whole entry): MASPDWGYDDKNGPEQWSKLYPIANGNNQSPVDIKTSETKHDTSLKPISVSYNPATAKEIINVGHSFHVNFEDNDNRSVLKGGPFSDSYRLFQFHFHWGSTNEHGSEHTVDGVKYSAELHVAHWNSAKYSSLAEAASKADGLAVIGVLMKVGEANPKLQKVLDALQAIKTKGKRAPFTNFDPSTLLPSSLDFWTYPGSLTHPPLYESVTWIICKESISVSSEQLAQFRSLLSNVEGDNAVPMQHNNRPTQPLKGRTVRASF
Vascular endothelial growth factor receptor 2, sequence (P35968 whole entry): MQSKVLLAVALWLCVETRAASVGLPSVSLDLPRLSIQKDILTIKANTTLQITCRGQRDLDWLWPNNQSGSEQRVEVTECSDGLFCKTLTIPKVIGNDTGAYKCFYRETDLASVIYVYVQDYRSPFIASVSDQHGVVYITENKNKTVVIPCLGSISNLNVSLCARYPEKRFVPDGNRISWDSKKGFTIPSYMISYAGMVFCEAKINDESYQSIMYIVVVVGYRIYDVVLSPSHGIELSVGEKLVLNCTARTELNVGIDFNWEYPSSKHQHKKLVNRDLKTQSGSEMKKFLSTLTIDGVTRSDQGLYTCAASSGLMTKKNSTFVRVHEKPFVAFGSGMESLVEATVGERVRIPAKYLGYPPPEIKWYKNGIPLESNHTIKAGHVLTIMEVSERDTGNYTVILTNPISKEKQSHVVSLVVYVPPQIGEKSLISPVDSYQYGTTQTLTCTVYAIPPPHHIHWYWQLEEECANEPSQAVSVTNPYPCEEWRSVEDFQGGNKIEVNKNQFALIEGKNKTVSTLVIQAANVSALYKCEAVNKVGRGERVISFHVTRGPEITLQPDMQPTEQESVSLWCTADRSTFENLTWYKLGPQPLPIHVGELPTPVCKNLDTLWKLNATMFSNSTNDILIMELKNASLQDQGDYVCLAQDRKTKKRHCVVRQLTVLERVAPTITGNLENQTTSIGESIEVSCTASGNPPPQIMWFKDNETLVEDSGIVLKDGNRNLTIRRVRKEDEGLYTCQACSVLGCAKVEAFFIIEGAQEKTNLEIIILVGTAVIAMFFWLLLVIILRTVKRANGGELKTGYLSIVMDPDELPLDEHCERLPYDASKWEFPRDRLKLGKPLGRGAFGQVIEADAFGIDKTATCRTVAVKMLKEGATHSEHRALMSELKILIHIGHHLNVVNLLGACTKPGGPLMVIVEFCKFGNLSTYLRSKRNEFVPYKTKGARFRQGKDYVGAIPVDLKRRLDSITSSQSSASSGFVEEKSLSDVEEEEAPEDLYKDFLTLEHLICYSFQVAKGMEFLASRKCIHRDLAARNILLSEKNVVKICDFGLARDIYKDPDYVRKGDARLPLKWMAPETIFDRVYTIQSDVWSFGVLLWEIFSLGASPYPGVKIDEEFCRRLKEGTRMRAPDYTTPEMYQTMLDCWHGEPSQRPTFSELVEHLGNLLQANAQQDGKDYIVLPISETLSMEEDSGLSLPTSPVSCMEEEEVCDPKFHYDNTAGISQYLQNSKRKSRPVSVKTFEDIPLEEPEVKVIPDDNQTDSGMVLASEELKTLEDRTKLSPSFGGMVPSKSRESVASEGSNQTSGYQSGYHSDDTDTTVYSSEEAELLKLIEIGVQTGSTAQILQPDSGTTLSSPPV

| Ki (Carbonic anhydrase 1) [nM] | Ki (Carbonic anhydrase 9) [nM] | SMILES | other results |
| --- | --- | --- | --- |
| 2960 | 26.7 | CCCN1C(=O)/C(=N\c2ccc(NC(=O)Nc3ccc(S(N)(=O)=O)cc3)cc2)c2cc(Br)ccc21 | – |
| 407 | 5.2 | CN1C(=O)/C(=N\c2ccc(NC(=O)Nc3ccc(S(N)(=O)=O)cc3)cc2)c2cc(Cl)ccc21 | Activity (MDA-MB-231 [1]): 2.47%; IC50 [2]: 261 nM; IC50 (MDA-MB-231 [3]): 7430 nM; IC50 (MCF7): 12900 nM; Activity (MDA-MB-231 [4]): 11.26%; Activity (MDA-MB-231 [5]): 7.28% |
| 5890 | 41.2 | NS(=O)(=O)c1ccc(NC(=O)Nc2ccc(/N=C3\C(=O)N(Cc4ccccc4)c4ccc(Br)cc43)cc2)cc1 | – |
| 939 | 19.6 | CCCN1C(=O)/C(=N\c2ccc(NC(=O)Nc3ccc(S(N)(=O)=O)cc3)cc2)c2ccccc21 | – |
| 6150 | 43 | Cc1ccc(CN2C(=O)/C(=N\c3ccc(NC(=O)Nc4ccc(S(N)(=O)=O)cc4)cc3)c3cc(Cl)ccc32)cc1 | – |
| 641 | 73.2 | NS(=O)(=O)c1ccc(NC(=O)Nc2ccc(/N=C3\C(=O)N(Cc4ccccc4)c4ccccc43)cc2)cc1 | – |
| 898 | 25.1 | CN1C(=O)/C(=N\c2ccc(NC(=O)Nc3ccc(S(N)(=O)=O)cc3)cc2)c2ccccc21 | – |
| 6570 | 4.7 | Cc1ccc(CN2C(=O)/C(=N\c3ccc(NC(=O)Nc4ccc(S(N)(=O)=O)cc4)cc3)c3ccccc32)cc1 | IC50 [2]: 462 nM; IC50 (MDA-MB-231 [3]): 48900 nM; IC50 (MCF7): 11800 nM |
| – | – | COc1cccc2c1C(=O)c1c(O)c3c(c(O)c1C2=O)C[C@@](O)(C(=O)CO)C[C@@H]3O[C@H]1C[C@H](N)[C@H](O)[C@H](C)O1 [DOXORUBICIN] | IC50 (MDA-MB-231 [3]): 8500 nM |
| 4640 | 26.4 | Cc1ccc(CN2C(=O)/C(=N\c3ccc(NC(=O)Nc4ccc(S(N)(=O)=O)cc4)cc3)c3cc(Br)ccc32)cc1 | – |
| 2500 | 86.1 | NS(=O)(=O)c1ccc(NC(=O)Nc2ccc(/N=C3\C(=O)N(Cc4ccccc4)c4ccc(Cl)cc43)cc2)cc1 | – |
| 1960 | 9.2 | CN1C(=O)/C(=N\c2ccc(NC(=O)Nc3ccc(S(N)(=O)=O)cc3)cc2)c2cc(Br)ccc21 | – |
| 607 | 8.2 | CCCN1C(=O)/C(=N\c2ccc(NC(=O)Nc3ccc(S(N)(=O)=O)cc3)cc2)c2cc(Cl)ccc21 | IC50 [2]: 384 nM; IC50 (MDA-MB-231 [3]): 25600 nM; IC50 (MCF7): 7360 nM |
| 2070 | 54.5 | NS(=O)(=O)c1ccc(NC(=O)Nc2ccc(/N=C3\C(=O)N(Cc4cccc(F)c4)c4ccccc43)cc2)cc1 | – |
| 5100 | 58.8 | NS(=O)(=O)c1ccc(NC(=O)Nc2ccc(/N=C3\C(=O)N(Cc4cccc(F)c4)c4ccc(Cl)cc43)cc2)cc1 | – |
| 8290 | 34.7 | N#Cc1ccc(CN2C(=O)/C(=N\c3ccc(NC(=O)Nc4ccc(S(N)(=O)=O)cc4)cc3)c3cc(Cl)ccc32)cc1 | – |
| 5840 | 36.9 | N#Cc1ccc(CN2C(=O)/C(=N\c3ccc(NC(=O)Nc4ccc(S(N)(=O)=O)cc4)cc3)c3cc(Br)ccc32)cc1 | – |
| 4700 | 61.2 | NS(=O)(=O)c1ccc(NC(=O)Nc2ccc(/N=C3\C(=O)N(Cc4cccc(F)c4)c4ccc(Br)cc43)cc2)cc1 | – |
| 2290 | 9.7 | N#Cc1ccc(CN2C(=O)/C(=N\c3ccc(NC(=O)Nc4ccc(S(N)(=O)=O)cc4)cc3)c3ccccc32)cc1 | IC50 [2]: 207 nM; IC50 (MDA-MB-231 [3]): 23200 nM; IC50 (MCF7): 5970 nM |
